Experimental data published in article PMC4547606 (Bioorganic & medicinal chemistry, 2015).
“And” between values parts separate entries of the source, which are not always exact repeats. Equal values may be shown once.

Assays:
mice = conditions: cited from earlier work
human CB2 receptor = human CB2 receptor (Homo sapiens, UniProt P34972); assay: CB2 calcium mobilization assay, antagonist screen at 10 μM; format: cell-based; conditions: read-out: CB2 % Inhibition of CP55,940, compound at 10 μM; percent inhibition of CP55,940 EC80 (100 nM); mean ± SEM, at least two independent experiments in duplicate
human CB2 receptor, sequence (P34972 whole entry): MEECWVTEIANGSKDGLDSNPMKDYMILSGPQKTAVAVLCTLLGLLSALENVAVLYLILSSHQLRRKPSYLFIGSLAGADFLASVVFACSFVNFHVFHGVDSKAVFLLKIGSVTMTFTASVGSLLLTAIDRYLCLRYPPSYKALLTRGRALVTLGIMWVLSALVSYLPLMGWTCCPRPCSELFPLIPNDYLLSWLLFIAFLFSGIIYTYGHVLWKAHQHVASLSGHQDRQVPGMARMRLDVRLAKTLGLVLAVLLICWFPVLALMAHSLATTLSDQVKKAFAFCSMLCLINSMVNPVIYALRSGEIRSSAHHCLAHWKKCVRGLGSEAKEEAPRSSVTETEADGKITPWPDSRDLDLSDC

rats [1] = conditions: cited from earlier work
human CB1 receptor [2] = target: T1, human CB1 receptor (Homo sapiens, UniProt P21554); assay: CB1 calcium mobilization assay, modulation experiments; format: cell-based; conditions: Figure 2
T1 sequence (P21554 whole entry): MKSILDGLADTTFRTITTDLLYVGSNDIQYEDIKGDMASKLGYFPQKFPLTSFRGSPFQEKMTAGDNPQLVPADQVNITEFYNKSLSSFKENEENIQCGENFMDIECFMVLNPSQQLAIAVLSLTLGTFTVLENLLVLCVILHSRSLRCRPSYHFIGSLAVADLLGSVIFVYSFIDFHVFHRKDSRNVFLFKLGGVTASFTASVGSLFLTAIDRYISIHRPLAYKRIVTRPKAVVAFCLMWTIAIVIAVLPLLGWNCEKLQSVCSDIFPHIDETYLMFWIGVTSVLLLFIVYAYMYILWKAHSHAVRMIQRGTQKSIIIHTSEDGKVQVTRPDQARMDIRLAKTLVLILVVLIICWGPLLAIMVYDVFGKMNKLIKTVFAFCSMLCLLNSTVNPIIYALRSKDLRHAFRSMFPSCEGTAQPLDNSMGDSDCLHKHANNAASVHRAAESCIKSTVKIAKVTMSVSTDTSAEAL
Procedure, shortened: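 CHO-RD-HGA16 cells stably expressing human CB1, plated the day before and kept overnight at 37°C, 5% CO2. Loaded with Calcium 5 dye for 45 min at 37°C in HBSS, 20 mM HEPES, 2.5 mM probenecid, pH 7.4. Pre-treated 15 min at 37°C with one test compound concentration, then serial CP55,940 dilutions added at 10 s. Fluorescence read every 1 s for 90 s.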

over forty GPCRs = conditions: including GPCRs commonly involved in drug addictions; cited from earlier work
rats [3] = conditions: cited from earlier work; remark: listed apart in the source
human CB1 receptor [4] = target: T1, human CB1 receptor; assay: CB1 calcium mobilization assay, antagonist; format: cell-based; conditions: ratio of CB1 IC50 values
Procedure, shortened: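 CHO-RD-HGA16 cells stably expressing human CB1 were plated overnight (37°C, 5% CO2), then Calcium 5 dye-loaded for 45 min at 37°C in HBSS/20 mM HEPES/2.5 mM probenecid, pH 7.4. Test compound dilutions were pre-incubated 15 min at 37°C. CP55,940 at EC80 was added at 10 s, and fluorescence was read every 1 s for 90 s. IC50 came from three-parameter logistic fits; at least three independent experiments in duplicate.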

Row | SMILES | inhibition at 10 µM (human CB2 receptor) | further results
1 | CCc1c(C(=O)NCCc2ccc(N(CC)CC)cc2)[nH]c2ccc(Cl)cc12 [Compound 17, 5-Chloro-N-{2-[4-(diethylamino)phenyl]ethyl}-3-ethyl-1H-indole-2-carboxamide] | – | fold more potent than compound 1 (CB1 IC50) (human CB1 receptor [4]): 2 fold
2 | CCc1c(C(=O)Nc2cccc(-c3cccc(N(C)C)n3)c2)[nH]c2ccc(Cl)cc12 [Compound 35, 5-Chloro-N-{3-[6-(dimethylamino)pyridin-2-yl]phenyl}-3-ethyl-1H-indole-2-carboxamide] | -19.2 ± 11.5% | –
3 | CCc1c(C(=O)N2CCN(c3ccccc3)CC2)[nH]c2ccc(Cl)cc12 [Compound 36, 5-Chloro-3-ethyl-2-(4-phenylpiperazine-1-carbonyl)-1H-indole] | -28 ± 25.9% | –
4 | CCc1c(C(=O)N2CCN(c3ccc(Cl)cc3)CC2)[nH]c2ccc(Cl)cc12 [Compound 37, 5-Chloro-2-[4-(4-chlorophenyl)piperazine-1-carbonyl]-3-ethyl-1H-indole] | -31.1 ± 18.8% | –
5 | CCc1c(C(=O)NCCc2ccc(N(CC)CC)cc2)[nH]c2ccc(F)cc12 [Compound 42, 5-Fluoro-N-{2-[4-(diethylamino)phenyl]ethyl}-3-ethyl-1H-indole-2-carboxamide] | -25.7 ± 10.7% | –
6 | CCN(CC)c1ccc(CCNC(=O)c2[nH]c3ccc(F)cc3c2C)cc1 [Compound 43, 5-Fluoro-N-{2-[4-(diethylamino)phenyl]ethyl}-3-methyl-1H-indole-2-carboxamide] | -21.8 ± 6.5% | –
7 | CCN(CC)c1ccc(CCNC(=O)c2cc3cc(F)ccc3[nH]2)cc1 [Compound 44, 5-Fluoro-N-{2-[4-(diethylamino)phenyl]ethyl}-1H-indole-2-carboxamide] | -23.8 ± 5.2% | –
8 | CCN(CC)c1ccc(CCNC(=O)c2cc3cc(Cl)ccc3[nH]2)cc1 [Compound 45, 5-Chloro-N-{2-[4-(diethylamino)phenyl]ethyl}-1H-indole-2-carboxamide] | – | fold more potent than compound 1 (CB1 IC50) (human CB1 receptor [4]): ~10 fold; fold more potent than compound 3 (CB1 IC50) (human CB1 receptor [4]): ~ 2.5 fold and 2.5 fold; fold more potent than compound 17 (CB1 IC50) (human CB1 receptor [4]): 6 fold; Effect on Emax of agonist CP55,940 (human CB1 receptor [2]): dose-dependently decreased the Emax
9 | CCc1c(C(=O)NCCc2ccc(N3CCCCC3)cc2)[nH]c2ccc(F)cc12 [Compound 46, 5-Fluoro-3-ethyl-N-{2-[4-(piperidin-1-yl)phenyl]ethyl}-1H-indole-2-carboxamide] | -33.1 ± 16.3% | –

Continued, in another order:

Row | inhibition at 10 µM (human CB2 receptor) | SMILES | further results
10 | -16.4 ± 1.8% | CCc1c(C(=O)NCCc2ccc(N3CCCCC3)cc2)[nH]c2ccc(Cl)cc12 [Compound 1, Org27569] | Anorectic effect, mechanism (mice): anorectic effect through non-CB1 specific mechanisms; Effect on CB1 agonist-induced effects (antinociception, catalepsy, hypothermia) (mice): did not enhance or block; Effect in catalepsy and antinociception (rats [1]): negative results; Effect on hypothermic effects of CB1 receptor agonists CP55940 and anandamide (rats [1]): attenuated the hypothermic effects; Effect on Emax of agonist CP55,940 (human CB1 receptor [2]): dose-dependently decreased the Emax; Pharmacological selectivity against over forty GPCRs (over forty GPCRs): high pharmacological selectivity; Cue- and drug-induced reinstatement of cocaine- and methamphetamine-seeking behavior (rats [3]): dose-related attenuation
11 | -20.4 ± 2.4% | CCc1c(C(=O)NCCc2ccc(N(C)C)cc2)[nH]c2ccc(F)cc12 [Compound 3, Org27759, reference compound] | Effect on Emax of agonist CP55,940 (human CB1 receptor [2]): dose-dependently decreased the Emax
12 | -12.7 ± 2.8% | CCc1c(C(=O)NCCc2ccc(N(C)C)cc2)[nH]c2ccc(Cl)cc12 [Compound 16, 5-Chloro-N-{2-[4-(dimethylamino)phenyl]ethyl}-3-ethyl-1H-indole-2-carboxamide] | –
13 | -37.4 ± 6.8% | CCCN(CCC)c1ccc(CCNC(=O)c2[nH]c3ccc(Cl)cc3c2CC)cc1 [Compound 18, 5-Chloro-N-{2-[4-(dipropylamino)phenyl]ethyl}-3-ethyl-1H-indole-2-carboxamide] | –
14 | -35 ± 4.6% | CCCCCCNc1ccc(CCNC(=O)c2[nH]c3ccc(Cl)cc3c2CC)cc1 [Compound 19, 5-Chloro-N-{2-[4-(hexylamino)phenyl]ethyl}-3-ethyl-1H-indole-2-carboxamide] | –
15 | -11.2 ± 19.6% | CCc1c(C(=O)NCCc2ccc(OC)cc2)[nH]c2ccc(Cl)cc12 [Compound 26, 5-Chloro-N-[2-(4-methoxyphenyl)ethyl]-3-ethyl-1H-indole-2-carboxamide] | –
16 | -18 ± 35.4% | CCc1c(C(=O)NCCc2ccc(C(C)(C)C)cc2)[nH]c2ccc(Cl)cc12 [Compound 27, 5-Chloro-N-[2-(4-tert-butylphenyl)ethyl]-3-ethyl-1H-indole-2-carboxamide] | –
